Experimental data reported in ChEMBL document CHEMBL5137048, “Design and synthesis of water-soluble prodrugs of rifabutin for intraveneous administration” (Eur J Med Chem, 2022).
≈ marks a conversion by molar mass, not a printed value.

Legend:
[1] = Water solubility of compound in HCL by UPLC-MS analysis; assay type: physicochemical
Summary of the method: (§1)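 Compounds were suspended at a nominal 10 or 50 mg/mL in PBS pH 7.4 or 26 mM HCl, vortexed, and mixed at 35 rpm for 24 h at RT. The mixture was centrifuged, the supernatant filtered and diluted 2000-fold in CH3CN, and analysed by UPLC-MS/MS (MRM). Solubility = AUC(buffer)/AUC(DMSO) × theoretical concentration.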

[2] = AUC (0 to infinity) in CD-1 mouse at 6.5 mg/kg, iv measured at 5 to 24 hrs by LC-MS/MS analysis; assay type: ADME, organism-based; parameters: dose 6.5 mg/kg, route iv; conditions: in vivo
Summary of the method: (§2)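 Female CD-1 (RjOrl:SWISS) mice, 8 weeks old at delivery, 9 per compound, given a single IV bolus into a lateral tail vein at 5 mL/kg. Basic compounds were dosed in 0.9% NaCl with 26 mM HCl, with 10% DMSO added for the parent drug; the phosphate prodrug was dosed in PBS pH 7.4. Retrobulbar blood was taken at 5, 15, 30 min and 1, 2, 4, 8, 12, 24 h. Plasma rifabutin was quantified by LC-MS/MS against a calibration curve, with griseofulvin as internal standard.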

[3] = Plasma concentration in CD-1 mouse at 6.5 mg/kg, iv measured after 24 hrs by LC-MS/MS analysis; assay type: ADME, organism-based; conditions: in vivo; summary of the method: as §2
[4] = tested on: Staphylococcus aureus; assay: Antibacterial activity against Staphylococcus aureus assessed as reduction in bacterial growth in CAMHB preincubated 6 hrs followed by human serum addition and measured after 20 hrs by microdilution assay; assay type: functional; conditions: time 26 hrs
Summary of the method: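 S. aureus USA300 UAMS-1625 in CAMHB. Drug at 10-fold the 32 µg/mL top concentration was first preincubated in 100% human serum for 6 h, then serially diluted 2-fold and bacteria added (5×10^5 CFU/mL inoculum). Plates held static at 35 °C for 20 h. MIC read visually. Three independent replicates.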

[5] = tested on: Staphylococcus aureus; assay: Antibacterial activity against Staphylococcus aureus assessed assessed as reduction in bacterial growth in CAMHB in absence of human serum measured after 20 hrs by microdilution assay; assay type: functional
Summary of the method: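 S. aureus USA300 UAMS-1625 in CAMHB without serum. CLSI broth microdilution, inoculum 5×10^5 CFU/mL, 2-fold dilutions from 32 µg/mL final. Plates held static at 35 °C for 20 h. MIC was the lowest concentration with no visible growth. Three independent replicates.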

[6] = Cmax in CD-1 mouse at 6.5 mg/kg, iv measured at 5 to 24 hrs by LC-MS/MS analysis; assay type: ADME, organism-based; parameters: time lower 5 hrs, dose 6.5 mg/kg, route iv; conditions: in vivo; summary of the method: as §2
[7] = Water solubility of compound in PBS buffer at pH 7.4 by UPLC-MS analysis; assay type: physicochemical; summary of the method: as §1
[8] = Chemical stability of compound by UPLC-MS/MS analysis; conditions: pH 7.4
[9] = Elimination half life in CD-1 mouse at 6.5 mg/kg, iv measured at 5 to 24 hrs by LC-MS/MS analysis; assay type: ADME, organism-based; conditions: in vivo, time lower 5 hrs, read-out: LambdaZ (converted); summary of the method: as §2
[10] = Tmax in CD-1 mouse at 6.5 mg/kg, iv measured at 5 to 24 hrs by LC-MS/MS analysis; assay type: ADME, organism-based; conditions: in vivo, time lower 5 hrs; summary of the method: as §2
[11] = tested on: Acinetobacter baumannii; assay: Antibacterial activity against Acinetobacter baumannii assessed as reduction in bacterial growth in CAMHB preincubated 6 hrs followed by human serum addition and measured after 20 hrs by microdilution assay; assay type: functional
[12] = tested on: Acinetobacter baumannii; assay: Antibacterial activity against Acinetobacter baumannii HUMC1 assessed as inhibition of bacterial growth incubated for 20 hrs by microdilution assay; assay type: functional
Summary of the method: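 Broth microdilution per CLSI against XDR A. baumannii HUMC1. Inoculum 5×10^5 CFU/mL in RPMI + 10% FCS, or in CAMHB + 50% human serum. Compounds tested as 2-fold dilutions from 32 µg/mL final. Plates incubated without shaking at 35 °C for 20 h. MIC read visually as the lowest concentration with no visible growth. Three independent replicates.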

[13] = Stability in human plasma assessed as compound remaining at 6 hrs by HPLC-MS analysis; assay type: ADME, cell-free; conditions: read-out: Stability
[14] = Cmax in CD-1 mouse at 5 mg/kg, iv measured at 5 to 24 hrs by LC-MS/MS analysis; assay type: ADME, organism-based; parameters: dose 5 mg/kg, route iv; conditions: in vivo; summary of the method: as §2
[15] = Elimination half life in CD-1 mouse at 5 mg/kg, iv measured at 5 to 24 hrs by LC-MS/MS analysis; assay type: ADME, organism-based; conditions: in vivo, time lower 5 hrs, read-out: LambdaZ (converted); summary of the method: as §2
[16] = AUC (0 to infinity) in CD-1 mouse at 5 mg/kg, iv measured at 5 to 24 hrs by LC-MS/MS analysis; assay type: ADME, organism-based; parameters: dose 5 mg/kg, route iv; conditions: in vivo; summary of the method: as §2
[17] = Tmax in CD-1 mouse at 7 mg/kg, iv measured at 5 to 24 hrs by LC-MS/MS analysis; assay type: ADME, organism-based; conditions: in vivo, time lower 5 hrs; summary of the method: as §2
[18] = Elimination half life in CD-1 mouse at 7 mg/kg, iv measured at 5 to 24 hrs by LC-MS/MS analysis; assay type: ADME, organism-based; conditions: in vivo, time lower 5 hrs, read-out: LambdaZ (converted); summary of the method: as §2
[19] = Cmax in CD-1 mouse at 7 mg/kg, iv measured at 5 to 24 hrs by LC-MS/MS analysis; assay type: ADME, organism-based; parameters: dose 7 mg/kg, route iv; conditions: in vivo; summary of the method: as §2
[20] = AUC (0 to infinity) in CD-1 mouse at 7 mg/kg, iv measured at 5 to 24 hrs by LC-MS/MS analysis; assay type: ADME, organism-based; parameters: dose 7 mg/kg, route iv; conditions: in vivo; summary of the method: as §2
[21] = Plasma concentration in CD-1 mouse at 7 mg/kg, iv measured after 24 hrs by LC-MS/MS analysis; assay type: ADME, organism-based; conditions: in vivo; summary of the method: as §2

| solubility [1] | MIC [4] | MIC [5] | solubility [7] | Stability [8] | MIC [11] | MIC [12] | remaining at 6 h [13] | SMILES | further results |
| --- | --- | --- | --- | --- | --- | --- | --- | --- | --- |
| 12.2 mg/mL (≈ 11500 µM) | 0.06 µg/mL (≈ 0.0564 µM) | 1 µg/mL (≈ 0.941 µM) | 0.7 mg/mL (≈ 658 µM) | 101% | 0.001 µg/mL (≈ 0.000941 µM) | – | – | CO[C@H]1/C=C/O[C@@]2(C)Oc3c(C)c(O)c4c(c3C2=O)C2NC3(CCN(CC(C)C)CC3)NC2=C(NC(=O)/C(C)=C\C=C\[C@H](C)[C@H](OC(=O)CN(C)C(=O)COC(=O)CN(C)C)[C@@H](C)[C@@H](O)[C@@H](C)[C@H](OC(C)=O)[C@@H]1C)C4=O (stereo partly specified) | AUC(0-inf) [2]: 6700 ng·h/mL; Drug uptake [3]: Active; Cmax [6]: 1100 ng/mL; half-life [9]: 3 h; Tmax [10]: 4.98 min |
| – | – | – | – | – | – | > 32 µg/mL | 99% | COCCC(=O)O[C@@H]1[C@@H](C)[C@@H](O)[C@@H](C)[C@H](OC(C)=O)[C@H](C)[C@@H](OC)/C=C/O[C@@]2(C)Oc3c(C)c(O)c4c(c3C2=O)C2NC3(CCN(CC(C)C)CC3)NC2=C(NC(=O)/C(C)=C\C=C\[C@@H]1C)C4=O (stereo partly specified) | – |
| 34.4 mg/mL (≈ 31100 µM) | 0.06 µg/mL (≈ 0.0543 µM) | 16 µg/mL (≈ 14.5 µM) | > 50 mg/mL | 99% | 0.001 µg/mL (≈ 0.000905 µM) | – | – | CO[C@H]1/C=C/O[C@@]2(C)Oc3c(C)c(O)c4c(c3C2=O)C2NC3(CCN(CC(C)C)CC3)NC2=C(NC(=O)/C(C)=C\C=C\[C@H](C)[C@H](OC(=O)CN(C)C(=O)CNC(=O)[C@@H](N)CCCCN)[C@@H](C)[C@@H](O)[C@@H](C)[C@H](OC(C)=O)[C@@H]1C)C4=O (stereo partly specified) | AUC(0-inf) [2]: 1000 ng·h/mL; Drug uptake [3]: Active; Cmax [6]: 300 ng/mL; half-life [9]: 10.7 h; Tmax [10]: 4.98 min |

The remaining lines, values behind:

| SMILES | solubility [1] | MIC [4] | MIC [5] | solubility [7] | Stability [8] | MIC [11] | MIC [12] | remaining at 6 h [13] | further results |
| --- | --- | --- | --- | --- | --- | --- | --- | --- | --- |
| COCCOC(=O)N1C2=C3NC(=O)/C(C)=C\C=C\[C@H](C)[C@H](O)[C@@H](C)[C@@H](O)[C@@H](C)[C@H](OC(C)=O)[C@H](C)[C@@H](OC)/C=C/O[C@@]4(C)Oc5c(C)c(O)c(c(c5C4=O)C2NC12CCN(CC(C)C)CC2)C3=O (stereo partly specified) | – | – | – | – | – | – | 0.06 µg/mL (≈ 0.0631 µM) | 86% | – |
| CO[C@H]1/C=C/O[C@@]2(C)Oc3c(C)c(O)c4c(c3C2=O)C2=NC3(CCN(CC(C)C)CC3)NC2=C(NC(=O)/C(C)=C\C=C\[C@H](C)[C@H](O)[C@@H](C)[C@@H](O)[C@@H](C)[C@H](OC(C)=O)[C@@H]1C)C4=O [RIFABUTIN] | 17.7 mg/mL (≈ 20900 µM) | 0.03 µg/mL (≈ 0.0354 µM) | 0.016 µg/mL (≈ 0.0189 µM) | 0.2 mg/mL (≈ 236 µM) | – | 0.00025 µg/mL (≈ 0.000295 µM) | 0.002 µg/mL (≈ 0.00236 µM) | – | Cmax [14]: 2200 ng/mL; half-life [15]: 3.4 h; AUC(0-inf) [16]: 6600 ng·h/mL |
| CO[C@H]1/C=C/O[C@@]2(C)Oc3c(C)c(O)c4c(c3C2=O)C2NC3(CCN(CC(C)C)CC3)NC2=C(NC(=O)/C(C)=C\C=C\[C@H](C)[C@H](OC(=O)CN(C)C(=O)CNC(=O)OCc2ccc(OP(=O)(O)O)cc2)[C@@H](C)[C@@H](O)[C@@H](C)[C@H](OC(C)=O)[C@@H]1C)C4=O (stereo partly specified) | – | 0.06 µg/mL (≈ 0.0497 µM) | 32 µg/mL (≈ 26.5 µM) | 4.5 mg/mL (≈ 3730 µM) | 101% | 0.001 µg/mL (≈ 0.000828 µM) | – | – | Tmax [17]: 4.98 min; half-life [18]: 2.9 h; Cmax [19]: 2700 ng/mL; AUC(0-inf) [20]: 8200 ng·h/mL; Drug uptake [21]: Active |
| COCCC(=O)N1C2=C3NC(=O)/C(C)=C\C=C\[C@H](C)[C@H](O)[C@@H](C)[C@@H](O)[C@@H](C)[C@H](OC(C)=O)[C@H](C)[C@@H](OC)/C=C/O[C@@]4(C)Oc5c(C)c(O)c(c(c5C4=O)C2NC12CCN(CC(C)C)CC2)C3=O (stereo partly specified) | – | – | – | – | – | – | – | 2% | – |
